Screening results deposited in PubChem BioAssay by Broad Institute.
The sample as a whole holds a higher share of hits than the screen did.
T cruzi growth-1 = T. cruzi intracellular proliferation inhibitors, primary screen, cell-based, beta-gal Tulahuen parasites, NIH3T3 host, luminescence | T. cruzi beta-gal in NIH3T3, GalScreen luminescence, 90 h | inhibition, % at 8.34 µM | hit rate 5.9% among 77,000;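 active = mean inhibition above about 93%, with at least 55% of replicates each passing it, limit read from the data, passing the limit was not always enough; inconclusive = only one of those two conditions holds; inactive = neither condition holds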
KDM4C inh = inhibitors of GASC-1 (KDM4C) histone demethylase, primary screen, biochemical, single concentration HTS; inhibition, % at 12.5 µM; GST-KDM4C 2-372, H3K9me3 peptide, LANCE TR-FRET; hit rate 0.15% among 96,000; Lysine-specific demethylase 4C (Homo sapiens), Q9H3R0; AID 720574, 2013;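 active = mean replicate inhibition above about 25%, with at least 55% of replicates also reaching it, limit read from the data, passing the limit was not always enough; inconclusive = only one of those two conditions met; inactive = neither condition met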
Target sequence (Q9H3R0 2-372 limits assumed): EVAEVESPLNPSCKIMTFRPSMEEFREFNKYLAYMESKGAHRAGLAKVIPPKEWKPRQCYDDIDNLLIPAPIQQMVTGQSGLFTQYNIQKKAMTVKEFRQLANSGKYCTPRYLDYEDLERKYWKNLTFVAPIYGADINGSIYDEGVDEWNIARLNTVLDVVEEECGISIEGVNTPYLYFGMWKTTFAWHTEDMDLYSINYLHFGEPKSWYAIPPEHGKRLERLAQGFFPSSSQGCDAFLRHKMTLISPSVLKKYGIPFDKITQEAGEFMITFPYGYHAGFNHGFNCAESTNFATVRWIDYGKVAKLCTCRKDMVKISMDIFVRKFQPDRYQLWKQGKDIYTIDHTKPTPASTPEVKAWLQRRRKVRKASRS
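Material: GST-tagged GASC-1 (JMJD2C) catalytic fragment, aa 2-372 / Quantity: enzyme final amount 10 nM / Medium: HEPES buffer, pH 7.5, plus ascorbate / Doses: one test concentration per compound / Incubation: 30 min reaction, 60 min detection, RT / Measured by: LANCE TR-FRET / Read-out: inhibition from TR-FRET ratio decrease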
IDH1 R132H inh = inhibitors of IDH1 R132H reductase, primary screen, biochemical, plate reader, single point. AID 624101, 2012. inhibition, % at 10 µM. Isocitrate dehydrogenase [NADP] cytoplasmic (Homo sapiens), O75874. diaphorase/resazurin fluorescence, 60 min. hit rate 0.18% among 70,000; in the data active = inhibition above about 34%; inconclusive = no clear call, values can overlap the other calls; inactive = below about 11%;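 also: 0% = DMSO and 100% = no enzyme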
Target sequence (O75874 whole entry R132H): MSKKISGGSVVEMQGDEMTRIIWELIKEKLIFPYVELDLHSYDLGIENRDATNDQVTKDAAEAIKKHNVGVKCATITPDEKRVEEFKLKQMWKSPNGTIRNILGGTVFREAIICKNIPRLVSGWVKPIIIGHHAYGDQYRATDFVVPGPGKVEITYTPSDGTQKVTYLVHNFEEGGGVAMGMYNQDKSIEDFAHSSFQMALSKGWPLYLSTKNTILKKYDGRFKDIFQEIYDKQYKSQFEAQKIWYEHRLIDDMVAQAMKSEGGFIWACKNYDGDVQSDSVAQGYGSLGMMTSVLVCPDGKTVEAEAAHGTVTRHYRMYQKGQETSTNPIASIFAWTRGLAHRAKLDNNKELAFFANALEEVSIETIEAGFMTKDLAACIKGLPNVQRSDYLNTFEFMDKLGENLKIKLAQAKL
T cruzi growth-2 = T. cruzi intracellular proliferation inhibitors, confirmation, cell-based, NIH3T3 host, beta-gal parasite, luminescence, cherry-pick; shares compounds with T cruzi growth-1; T. cruzi beta-gal in NIH3T3, GalScreen luminescence, 90 h; inhibition, % at 8.35 µM; hit rate 72% among 5,600; AID 651739, 2012;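 active = mean replicate inhibition above about 95% and at least 55% of replicates individually reaching it, limit read from the data; inconclusive = only one of the two criteria is met; inactive = neither criterion is met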
T cruzi growth-3 = inhibitors of intracellular T. cruzi replication, confirmation, NIH3T3 host cells, beta-gal parasites, cherry-pick, set 2 | T. cruzi beta-gal in NIH3T3, GalScreen luminescence, 90 h | inhibition, % at 2.09 µM | hit rate 21% among 5,600 | AID 651740, 2012 | shares compounds with T cruzi growth-1;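 active = mean inhibition above about 95%, with at least 55% of replicates also reaching it, limit read from the data; inconclusive = meets just one of the two conditions; inactive = meets neither condition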;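 also: plate controls were neutral control median for no effect and positive control median for full effect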
3T3 cytotox = cytotoxicity in mouse NIH/3T3 fibroblasts, confirmation, cytotoxicity control for T. cruzi proliferation inhibitor project, cell-based, cherry-pick, single point | shares compounds with T cruzi growth-1 | NIH/3T3 viability, CellTiter-Glo ATP luminescence, 90 h | cytotoxicity (signal decrease), % at 8.35 µM | hit rate 14% among 5,600;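 active = mean signal decrease across replicates above about 35% based on untreated-well scatter, with enough replicates individually passing, limit read from the data; inconclusive = no rule stated though some were filed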;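 also: 0% = median of neutral control wells and 100% = median of positive control wells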
NIH3T3 tox 2 = NIH/3T3 fibroblast cytotoxicity, confirmation, cytotoxicity control, cell-based, cherry-pick, single point, set 2; shares compounds with T cruzi growth-1; NIH/3T3 viability, CellTiter-Glo ATP luminescence, 90 h; inhibition, % at 24.9 µM; hit rate 56% among 5,600;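 active = mean loss of cell viability signal at or above a set limit, and enough replicates individually reaching it; inconclusive = meets only the mean limit or only the replicate share; inactive = meets neither condition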;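 also: 0% = median of neutral control wells and 100% = median of positive control wells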
* marks the source's active call; other numbers are inactive results; ? = inconclusive; nt = no result given.

SMILES	T cruzi growth-1	KDM4C inh	IDH1 R132H inh	T cruzi growth-2	T cruzi growth-3	3T3 cytotox	NIH3T3 tox 2
COc1ccc(S(=O)(=O)N(C)C[C@@H]2Oc3ccc(NC(=O)Cn4cnnn4)cc3C(=O)N([C@H](C)CO)C[C@H]2C)cc1	104.9*	-1.0	-3.6	51.9	-4.8	-13.9	10.3
CS(=O)(=O)CCC(C(=O)N1CCCCC1)N1C(=O)c2cc(Cl)c(Cl)cc2C1=O (stereo not given)	nt	nt	0.4	nt	nt	nt	nt
COc1ccc(S(=O)(=O)Nc2ccc3c(c2)C(=O)N([C@H](C)CO)C[C@H](C)[C@H](CN(C)S(=O)(=O)c2ccc(Cl)cc2)OCCCC[C@H](C)O3)cc1	?	0.1	-1.6	103.1*	107.2*	-11.7	24.5
COc1cccc(-c2ccc3c(c2)O[C@@H](CN(C)C(=O)C2CC2)[C@H](C)CN([C@@H](C)CO)S3(=O)=O)c1	71.9	-2.0	nt	nt	nt	nt	nt
O=C(Nc1ccc(F)cc1)N[C@H]1CC[C@H](CCNS(=O)(=O)c2cccc(Cl)c2)O[C@H]1CO	-12.8	-0.7	0.0	nt	nt	nt	nt
N#C[C@@H]1[C@H](c2ccc(C3=CCCCC3)cc2)[C@H](CO)N1S(=O)(=O)c1ccccc1	89.9	5.2	nt	nt	nt	nt	nt
O=C([C@@H]1[C@@H](CO)[C@@H]2Cn3c(ccc(-c4ccncc4)c3=O)[C@H]1N2Cc1ccccc1)N1CCOCC1	1.0	2.5	nt	nt	nt	nt	nt
O=C(Nc1cccc(F)c1)N[C@H]1CC[C@H](CCNS(=O)(=O)c2cccc(Cl)c2)O[C@@H]1CO	152.1*	-0.3	-0.7	63.1	15.2	-1.2	18.1
COc1ccc(S(=O)(=O)Nc2ccc3c(c2)C(=O)N([C@@H](C)CO)C[C@@H](C)[C@H](CN(C)S(=O)(=O)c2ccc(OC)cc2)OCCCC[C@H](C)O3)cc1	78.2	0.0	nt	nt	nt	nt	nt
O=C(C[C@@H]1C=C[C@H](NC(=O)C2CCC2)[C@H](CO)O1)NCC1CC1	9.6	-1.4	0.3	nt	nt	nt	nt
CC(=O)N1[C@@H](CO)[C@@H](c2ccccc2)C12CN(C(=O)c1ccc3c(c1)OCO3)C2	nt	1.8	nt	nt	nt	nt	nt
C[C@@H]1CCCCO[C@@H](CN(C)C(=O)Nc2ccc(F)cc2)[C@@H](C)CN([C@H](C)CO)C(=O)c2cc(NC(=O)Nc3cccc4ccccc34)ccc2O1	103.3*	-1.3	0.8	89.2	18.5	3.6	14.6
C[C@H](CO)N1C[C@H](C)[C@H](CN(C)Cc2ccc(F)cc2)Oc2ncc(C3=CCCC3)cc2C1=O	-7.7	5.3	0.1	nt	nt	nt	nt
COc1ccc(S(=O)(=O)Nc2ccc3c(c2)C(=O)N([C@H](C)CO)C[C@H](C)[C@H](CN(C)S(=O)(=O)c2ccc(OC)cc2)OCCCC[C@H](C)O3)cc1	99.8*	0.1	0.4	109.3*	64.3	1.8	8.6
C[C@@H]1CCCCO[C@H](CN(C)S(=O)(=O)c2ccc(Cl)cc2)[C@@H](C)CN([C@H](C)CO)C(=O)c2cc(NS(=O)(=O)c3ccc(Cl)cc3)ccc2O1	31.6	0.5	2.9	nt	nt	nt	nt
COc1ccccc1-c1ccc([C@@H]2[C@H](C#N)N(C(=O)C3CCC3)[C@H]2CO)cc1	14.9	0.8	nt	nt	nt	nt	nt
C[C@@H]1CCCCO[C@@H](CN(C)S(=O)(=O)c2ccc(F)cc2)[C@@H](C)CN([C@H](C)CO)C(=O)c2cc(NC(=O)CCC(F)(F)F)ccc2O1	11.4	0.9	-0.4	nt	nt	nt	nt
O=C(c1ccc2c(c1)OCO2)N1CC[C@@H]2[C@H](CO)Nc3ccc(C#Cc4ccccc4)cc3[C@@H]21	75.6	-0.5	nt	nt	nt	nt	nt
C[C@H](CO)N1C[C@H](C)[C@H](CN(C)C(=O)Nc2cc(F)ccc2F)Oc2cc(-c3cccc(F)c3)ccc2S1(=O)=O	82.7	0.0	-0.1	nt	nt	nt	nt
C[C@@H]1CCCCO[C@H](CN(C)Cc2ccc(Cl)c(Cl)c2)[C@@H](C)CN([C@@H](C)CO)C(=O)c2cc(NC(=O)Nc3cccc4ccccc34)ccc2O1	125.0*	-0.2	nt	100.5*	116.4*	17.9	-2.9
Cc1ccc(S(=O)(=O)Nc2ccc3c(c2)C(=O)N([C@H](C)CO)C[C@@H](C)[C@@H](CN(C)S(=O)(=O)c2ccccc2)OCCCC[C@H](C)O3)cc1	94.5	-0.1	nt	nt	nt	nt	nt
COc1ccccc1-c1ccc2c(c1)O[C@@H](CN(C)C(=O)c1ccncc1)[C@@H](C)CN([C@H](C)CO)S2(=O)=O	105.1*	-0.2	-3.6	94.0	75.8	4.1	?
CCCN(C)C[C@H]1Oc2cc(C#Cc3cccc(F)c3)ccc2S(=O)(=O)N([C@@H](C)CO)C[C@H]1C	108.3*	-0.9	-0.8	102.0*	46.5	29.5	103.2*
COc1ccc(C#Cc2ccc([C@H]3[C@H]4CN(C(=O)Nc5ccccc5)CCCCN4[C@H]3CO)cc2)cc1	119.0*	-0.6	nt	108.0*	56.1	18.9	21.7
CO[C@H]1CN(C)C(=O)c2ccc(NC(=O)C3CCC3)cc2OC[C@H](C)N(C(=O)CN(C)C)C[C@H]1C	-9.6	1.2	nt	nt	nt	nt	nt
SMILES	T cruzi growth-1	KDM4C inh	IDH1 R132H inh	T cruzi growth-2	T cruzi growth-3	3T3 cytotox	NIH3T3 tox 2
C[C@@H]1CN([C@@H](C)CO)C(=O)c2cc(C3=CCCC3)cnc2O[C@H]1CN(C)S(=O)(=O)c1cn(C)cn1	70.1	3.8	-10.9	nt	nt	nt	nt
N#C[C@@H]1[C@@H](c2ccc(-c3ccc(F)cc3)cc2)[C@@H](CO)N1S(=O)(=O)Cc1ccccc1	99.2*	-1.6	nt	97.4*	93.9	13.4	102.2*
Cc1ccc(S(=O)(=O)Nc2ccc3c(c2)C(=O)N([C@@H](C)CO)C[C@H](C)[C@@H](CN(C)Cc2ccccc2)OCCCC[C@@H](C)O3)cc1	73.3	-0.4	1.4	nt	nt	nt	nt
CC(C)CC#Cc1cnc2c(c1)C(=O)N([C@H](C)CO)C[C@H](C)[C@@H](CN(C)Cc1ccccc1F)O2	103.2*	0.8	-1.6	110.7*	79.4	8.3	102.8*
O=C(Nc1cccc(F)c1)N1CC(=O)N2[C@H](C1)[C@@H](c1ccc(Br)cc1)[C@@H]2CO	nt	-0.9	nt	nt	nt	nt	nt
C[C@@H]1CN([C@H](C)CO)C(=O)c2cccc(NC(=O)Nc3ccc4c(c3)OCO4)c2O[C@@H]1CN(C)Cc1ccc(C(=O)Nc2ccccc2N)cc1	109.6	-1.2	nt	nt	nt	nt	nt
C/C=C/c1ccc2c(c1)O[C@@H](CN(C)S(=O)(=O)c1ccc(C)cc1)[C@@H](C)CN([C@H](C)CO)S2(=O)=O	113.6*	-3.4	-0.9	99.7*	80.6	31.7	67.3*
Cc1ccccc1-c1ccc([C@@H]2[C@H](CO)N3CCCCN(C(=O)NC4CCCC4)C[C@@H]23)cc1	118.1*	0.6	nt	106.3*	90.3	25.1	105.3*
CCC(=O)Nc1ccc2c(c1)OC[C@H](C)N(C(=O)c1ccc(F)cc1)C[C@H](C)[C@@H](OC)CN(C)C2=O	nt	-0.5	nt	nt	nt	nt	nt
O=C(Nc1ccc2c(c1)[C@@H]1C[C@@H](CC(=O)N3CCCCC3)O[C@H](CO)[C@@H]1O2)C1CCOCC1	-76.7	0.1	-0.7	nt	nt	nt	nt
